Experimental findings from ChEMBL document CHEMBL1125826, “Synthesis and biological activity of 5-amino- and 5-hydroxyquinolones, and the overwhelming influence of the remote N1-substituent in determining the structure-activity relationship” (1991) are described below.

Assay type in all cases: functional
Assay [1] concerns Staphylococcus aureus. Nature of the assay: Antibacterial activity was determined against gram positive organism, Staphylococcus aureus UC76. The note with it: Staphylococcus aureus; read-out: MIC. The gist of the method: (§1)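 MIC (µg/mL) by standard microtitration against a panel of 10 Gram-positive and Gram-negative organisms; values averaged from multiple experiments.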
Assay [2] has as its system Bacteria. Briefly: MIC ratio measured as the mean MICs of gram-negative bacteria. In short, it runs like this: (§2)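 Geometric mean of the microtitration MICs (µg/mL) over the Gram-negative organisms, and separately over the Gram-positive organisms, of the 10-strain panel; individual MICs averaged from multiple experiments.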
Assay [3] has as its system Escherichia coli. Nature of the assay: The in vivo potency was determined in female charles river CD-1 mice infected with Escherichia coli after peroral administration. The note with it: Escherichia coli, po; read-out: PD50. In short, it runs like this: (§3)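 Acute lethal systemic infection in female CD-1 mice, 16 mice per route; single dose given orally by gavage at the time of challenge; median protective dose (PD50, mg/kg) determined.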

Another assay relates to Enterococcus faecalis. Nature of the assay: Antibacterial activity was determined against gram positive organism, Streptococcus faecalis MGH-2. As to conditions: Enterococcus faecalis; read-out: MIC. In short, it runs like this: as §1
Assay [4] has as its system Streptococcus pneumoniae. Nature of the assay: The in vivo potency was determined in female charles river CD-1 mice infected with Streptococcus pneumoniae after peroral administration. The note with it: for ED50: Streptococcus pneumoniae, po, read-out: PD50. In short, it runs like this: as §3
The next assay relates to Pseudomonas aeruginosa. Briefly: Antibacterial activity was determined against gram negative organism, Pseudomonas aeruginosa UI-18. The gist of the method:
as §1

Assay [5] concerns Streptococcus pyogenes. Briefly: The in vivo potency was determined in female charles river CD-1 mice infected with Streptococcus pyogenes after sc administration. The note with it: Streptococcus pyogenes, sc; read-out: PD50. The gist of the method: (§4)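 Acute lethal systemic infection in female CD-1 mice, 16 mice per route; single subcutaneous dose given at the time of challenge; median protective dose (PD50, mg/kg) determined.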

Assay [6] deals with Escherichia coli. Briefly: The in vivo potency was determined in female charles river CD-1 mice infected with Escherichia coli after sc administration. As to conditions: Escherichia coli, sc; read-out: PD50. The gist of the method: as §4
The test system of assay [7] is Streptococcus pyogenes. Nature of the assay: Antibacterial activity was determined against gram positive organism, Streptococcus pyogenes C203. The note with it: Streptococcus pyogenes; read-out: MIC. In short, it runs like this:
as §1

Assay [8] relates to Bacteria. Briefly: Antibacterial activity was determined against gram negative organism, Providencia rettgeri. M1771. In short, it runs like this: as §1
Assay [9] concerns the target DNA gyrase (Escherichia coli) (UniProt P0AES6+P0AES4). Nature of the assay: Minimum inhibitory concentration against Escherichia coli DNA-gyrase in supercoiling assay.
In assay [10] the test system is Streptococcus pneumoniae. Briefly: Antibacterial activity was determined against gram positive organism, Streptococcus pneumoniae SV-1. The gist of the method:
as §1

The test system of assay [11] is Escherichia coli. Briefly: Antibacterial activity was determined against gram negative organism, Escherichia coli vogel. As to conditions: Escherichia coli; read-out: MIC. The gist of the method:
as §1

In assay [12] the test system is Bacteria. Nature of the assay: MIC ratio measured as the mean MICs of gram-positive bacteria. In short, it runs like this:
as §2

A further assay concerns Klebsiella pneumoniae. Briefly: Antibacterial activity was determined against gram negative organism, Klebsiella pneumoniae MGH-2. As to conditions: Klebsiella pneumoniae; read-out: MIC. In short, it runs like this: as §1
The test system of assay [13] is Streptococcus pneumoniae. Nature of the assay: The in vivo potency was determined in female charles river CD-1 mice infected with Streptococcus pneumoniae after sc administration. The note with it: for ED50: Streptococcus pneumoniae, sc, read-out: PD50. In short, it runs like this:
as §4

Assay [14] has as its system Staphylococcus aureus. Nature of the assay: Antibacterial activity was determined against gram positive organism, Staphylococcus aureus H228. In short, it runs like this: as §1
Assay [15] relates to Streptococcus pyogenes. Briefly: The in vivo potency was determined in female charles river CD-1 mice infected with Streptococcus pyogenes after peroral administration. As to conditions: for ED50: Streptococcus pyogenes, po, read-out: PD50. The gist of the method: as §3
The test system of a further assay is Enterobacter cloacae. Briefly: Antibacterial activity was determined against gram negative organism, Enterobacter cloacae MA2646. The note with it: Enterobacter cloacae; read-out: MIC.
Setting [16] is: Pseudomonas aeruginosa, read-out: MIC.
The mark [17] stands for this setting: Streptococcus pneumoniae, read-out: MIC.
The mark [18] stands for this setting: Staphylococcus aureus, read-out: MIC.

SMILES strings stand for the structures. ≈ marks a conversion by molar mass, not a printed value.

For the compound `O=C(O)c1cn(C2CC2)c2c(F)c(N3CCNCC3)c(F)cc2c1=O`, the MIC with Staphylococcus aureus [1] amounted to 0.1 µg/mL (≈ 0.286 µM); with Enterococcus faecalis, 0.4 µg/mL (≈ 1.15 µM); in the assay with Pseudomonas aeruginosa (setting [16]), 0.2 µg/mL (≈ 0.573 µM); in the assay with Streptococcus pyogenes [7], 0.8 µg/mL (≈ 2.29 µM); in the assay with Bacteria [8] (Bacteria, read-out: MIC) it was 0.1 µg/mL (≈ 0.286 µM); in assay [9], 0.5 µg/mL (≈ 1.43 µM). Also, the MIC with Streptococcus pneumoniae [10] (setting [17]) amounted to 0.8 µg/mL (≈ 2.29 µM); with Escherichia coli [11] it was 0.05 µg/mL (≈ 0.143 µM); with Klebsiella pneumoniae it was 0.05 µg/mL (≈ 0.143 µM); in the assay with Staphylococcus aureus [14] (setting [18]), 0.4 µg/mL (≈ 1.15 µM); in the assay with Enterobacter cloacae it was 0.05 µg/mL (≈ 0.143 µM). In addition, the Geometric mean MIC over Gram-negative bacteria (µg/mL) with Bacteria [2] was 0.076. In addition, the ED50 was 0.5 mg/kg in the assay with Escherichia coli [3]; 33 mg/kg with Streptococcus pneumoniae [4]; 29 mg/kg in the assay with Streptococcus pyogenes [5]; 0.3 mg/kg in the assay with Escherichia coli [6]; 9 mg/kg with Streptococcus pneumoniae [13]; 59 mg/kg in the assay with Streptococcus pyogenes [15]. For the same compound, the “Geometric mean MIC over Gram-positive bacteria (µg/mL)” value with Bacteria [12] was found to be 0.4.

Consider `Nc1c(F)c(N2CCNCC2)c(F)c2c1c(=O)c(C(=O)O)cn2C1CC1`, for which the MIC in the assay on Staphylococcus aureus [1] came to 0.013 µg/mL (≈ 0.0357 µM); in the assay on Enterococcus faecalis, 0.05 µg/mL (≈ 0.137 µM); in the assay with Pseudomonas aeruginosa (setting [16]) it was 0.025 µg/mL (≈ 0.0686 µM); with Streptococcus pyogenes [7], 0.1 µg/mL (≈ 0.274 µM); with Bacteria [8] (Bacteria, read-out: MIC) it was 0.05 µg/mL (≈ 0.137 µM); in assay [9], 0.5 µg/mL (≈ 1.37 µM). The MIC turned out to be 0.05 µg/mL (≈ 0.137 µM) with Streptococcus pneumoniae [10] (setting [17]); 0.013 µg/mL (≈ 0.0357 µM) in the assay with Escherichia coli [11]; 0.025 µg/mL (≈ 0.0686 µM) in the assay on Klebsiella pneumoniae; 0.05 µg/mL (≈ 0.137 µM) in the assay with Staphylococcus aureus [14] (setting [18]); 0.013 µg/mL (≈ 0.0357 µM) with Enterobacter cloacae. Besides, the Geometric mean MIC over Gram-negative bacteria (µg/mL) in the assay on Bacteria [2] stood at 0.022. For the same compound, the ED50 with Escherichia coli [3] came out at 0.8 mg/kg; in the assay on Streptococcus pneumoniae [4], 68 mg/kg; in the assay with Streptococcus pyogenes [5] it was 23 mg/kg; with Escherichia coli [6], 0.2 mg/kg; in the assay on Streptococcus pneumoniae [13] it was 27 mg/kg; in the assay with Streptococcus pyogenes [15], 31 mg/kg. For the same compound, the “Geometric mean MIC over Gram-positive bacteria (µg/mL)” value with Bacteria [12] amounted to 0.044.

`CC1CN(c2c(F)c(N)c3c(=O)c(C(=O)O)cn(C4CC4)c3c2F)CCN1` (stereo not drawn): the MIC in the assay on Staphylococcus aureus [1] amounted to 0.025 µg/mL (≈ 0.0661 µM); in the assay with Enterococcus faecalis it was 0.1 µg/mL (≈ 0.264 µM); in the assay on Pseudomonas aeruginosa (setting [16]), 0.4 µg/mL (≈ 1.06 µM); in the assay on Streptococcus pyogenes [7], 0.2 µg/mL (≈ 0.529 µM); with Bacteria [8] (Bacteria, read-out: MIC), 0.05 µg/mL (≈ 0.132 µM); in assay [9], 1 µg/mL (≈ 2.64 µM). Besides, the MIC in the assay with Streptococcus pneumoniae [10] (setting [17]) stood at 0.05 µg/mL (≈ 0.132 µM); in the assay with Escherichia coli [11] it was 0.013 µg/mL (≈ 0.0344 µM); with Klebsiella pneumoniae, 0.025 µg/mL (≈ 0.0661 µM); with Staphylococcus aureus [14] (setting [18]), 0.05 µg/mL (≈ 0.132 µM); with Enterobacter cloacae it was 0.013 µg/mL (≈ 0.0344 µM). The Geometric mean MIC over Gram-negative bacteria (µg/mL) with Bacteria [2] worked out at 0.038. Also, the ED50 was determined as 0.5 mg/kg with Escherichia coli [3]; 20 mg/kg in the assay on Streptococcus pneumoniae [4]; 18 mg/kg in the assay with Streptococcus pyogenes [5]; 0.2 mg/kg in the assay on Escherichia coli [6]; 15 mg/kg with Streptococcus pneumoniae [13]; 20 mg/kg with Streptococcus pyogenes [15]. In addition, the “Geometric mean MIC over Gram-positive bacteria (µg/mL)” value in the assay on Bacteria [12] is 0.066.

Turning to `Nc1c(F)c(N2CCC(N)C2)c(F)c2c1c(=O)c(C(=O)O)cn2C1CC1` (stereo not drawn), the MIC in the assay on Staphylococcus aureus [1] came out at 0.013 µg/mL (≈ 0.0357 µM); in the assay with Enterococcus faecalis it was 0.05 µg/mL (≈ 0.137 µM); in the assay with Pseudomonas aeruginosa (setting [16]), 0.1 µg/mL (≈ 0.274 µM); with Streptococcus pyogenes [7], 0.025 µg/mL (≈ 0.0686 µM); in the assay on Bacteria [8] (Bacteria, read-out: MIC), 0.025 µg/mL (≈ 0.0686 µM); in [9], 0.5 µg/mL (≈ 1.37 µM). In addition, the MIC in the assay with Streptococcus pneumoniae [10] (setting [17]) was determined as 0.025 µg/mL (≈ 0.0686 µM); in the assay on Escherichia coli [11], 0.006 µg/mL (≈ 0.0165 µM); with Klebsiella pneumoniae, 0.013 µg/mL (≈ 0.0357 µM); with Staphylococcus aureus [14] (setting [18]), 0.05 µg/mL (≈ 0.137 µM); with Enterobacter cloacae, 0.006 µg/mL (≈ 0.0165 µM). For the same compound, in the assay on Bacteria [2], the Geometric mean MIC over Gram-negative bacteria (µg/mL) was found to be 0.016. Besides, the ED50 is 2 mg/kg in the assay with Escherichia coli [3]; 28 mg/kg in the assay with Streptococcus pneumoniae [4]; 9 mg/kg in the assay on Streptococcus pyogenes [5]; 1 mg/kg in the assay on Escherichia coli [6]; 8 mg/kg in the assay on Streptococcus pneumoniae [13]; 20 mg/kg in the assay with Streptococcus pyogenes [15]. For the same compound, the “Geometric mean MIC over Gram-positive bacteria (µg/mL)” value with Bacteria [12] was found to be 0.029.

As for `NC1CCN(c2c(F)cc3c(=O)c(C(=O)O)cn(C4CC4)c3c2Cl)C1` (stereo in doubt; 1f-4) [CLINAFLOXACIN], the MIC stood at 0.025 µg/mL (≈ 0.0683 µM) with Staphylococcus aureus [1]; 0.1 µg/mL (≈ 0.273 µM) in the assay with Enterococcus faecalis; 0.2 µg/mL (≈ 0.547 µM) in the assay on Pseudomonas aeruginosa; 0.1 µg/mL (≈ 0.273 µM) in the assay with Streptococcus pyogenes [7]; 0.1 µg/mL (≈ 0.273 µM) with Bacteria [8]; 0.1 µg/mL (≈ 0.273 µM) against Streptococcus pneumoniae [10]. Further, the MIC came to 0.025 µg/mL (≈ 0.0683 µM) in the assay on Escherichia coli [11], 0.05 µg/mL (≈ 0.137 µM) with Klebsiella pneumoniae, 0.1 µg/mL (≈ 0.273 µM) in the assay on Staphylococcus aureus [14] and 0.025 µg/mL (≈ 0.0683 µM) with Enterobacter cloacae. Besides, the figures for the ED50 with Escherichia coli [3], in the assay with Streptococcus pyogenes [5] and with Escherichia coli [6] were 3 mg/kg, 4 mg/kg and 0.5 mg/kg, respectively. Further, the results for the PD50 in the assay with Streptococcus pneumoniae [4], in the assay with Streptococcus pneumoniae [13] and with Streptococcus pyogenes [15] were 97 mg/kg, 11 mg/kg and 43 mg/kg, respectively. In addition, the “Geometric mean MIC over Gram-positive bacteria (µg/mL)” value in the assay with Bacteria [12] amounted to 0.075.
